# Experimental data from ChEMBL document CHEMBL1138881, “Application of phosphoramidate ProTide technology significantly improves antiviral potency of carbocyclic adenosine derivatives” (J Med Chem, 2006).
# Key:
# [1] = system: HepG2; assay: Cytotoxicity against HepG2 2.2.15 cells; assay type: functional; details: Homo sapiens
# Procedure, shortened: (§1)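 HepG2 2.2.15 cells, which produce HBV constitutively, were seeded at 5 × 10³ per well. Drug-containing medium was replaced every other day for 9 days. Virions in the supernatant were captured on anti-HBsAg plates, and their DNA was quantified by PCR against an HBV standard curve and normalized to untreated cells. For cell growth, monolayers were ethanol-fixed and stained with bisbenzimide H33342, and fluorescence was compared with untreated cells. SI = CC₅₀/EC₅₀.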
# [2] = system: Hepatitis B virus; assay: Antiviral activity against HBV in HepG2 2.2.15 cells; assay type: functional, organism-based; procedure, shortened: as §1
# [3] = system: MT4; assay: Cytotoxicity against MT4 cells; assay type: functional; details: Homo sapiens
# Procedure, shortened: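 Exponentially growing MT-4 cells were resuspended at 5 × 10⁵ cells/mL in RPMI 1640 with 20% FBS and 20% IL-2. They were infected with HIV-1 IIIB (100 × TCID₅₀ per well) for 1 h at 37 °C, with mock-infected cells run in parallel. The suspension was diluted 6-fold onto serially diluted compound and incubated for 5 days at 37 °C in 5% CO₂. MTS staining was read at 492 nm.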
# [4] = system: Human immunodeficiency virus 1; assay: Antiviral activity against HIV1 3B in MT4 cells; assay type: functional, organism-based; details: Human immunodeficiency virus 1, 3B
# Procedure, shortened: (§2)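 MT-4 cells at 4.5 × 10⁵ cells/mL were infected with 100 CCID₅₀/mL of HIV-1 or HIV-2. Viable cells were then counted after trypan blue staining, and EC₅₀ was derived from these viable-cell counts.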
# [5] = system: CEM cells (Homo sapiens); assay: Cytotoxicity against CEM cells
# [6] = system: Human immunodeficiency virus 2; assay: Antiviral activity against HIV2 ROD in CEM cells; assay type: functional, organism-based; details: Human immunodeficiency virus 2, ROD, CCRF-CEM
# Procedure, shortened: (§3)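 CEM cells at 4.5 × 10⁵ cells/mL were infected with 100 CCID₅₀/mL of HIV-1 or HIV-2. Giant-cell formation was scored microscopically. EC₅₀ was the concentration preventing syncytium formation by 50%.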
# [7] = system: Human immunodeficiency virus 1; assay: Antiviral activity against HIV1 3B in CEM cells; assay type: functional, organism-based; details: Human immunodeficiency virus 1, 3B, CCRF-CEM; procedure, shortened: as §3
# [8] = system: Human immunodeficiency virus 2; assay: Antiviral activity against HIV2 ROD in MT4 cells; assay type: functional, organism-based; details: Human immunodeficiency virus 2, ROD; procedure, shortened: as §2
# [9] = system: Cynomolgus monkey; assay: Metabolic stability in cynomolgus monkey intestine S9 fraction; assay type: ADME, Macaca fascicularis
# Procedure, shortened: (§4)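 Pooled cynomolgus S9 (liver or intestinal segments), test compound 10 µM final, 37 °C, DMSO <1% final; reaction started with NADPH 2.5 mM final. Aliquots taken at 0 (preincubation), 10, 20, 30 and 60 min, quenched with cold acetonitrile, centrifuged; supernatant parent measured by LC/MS/MS. Stability given as % remaining from pre- vs postincubation peak areas.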
# [10] = system: Cynomolgus monkey; assay: Metabolic stability in cynomolgus monkey liver S9 fraction; assay type: ADME, Macaca fascicularis; procedure, shortened: as §4
Structure (SMILES),CC50 [1] [µM],EC50 [2] [µM],CC50 [3] [µM],EC50 [4] [µM],CC50 [5] [µM],EC50 [6] [µM],EC50 [7] [µM],EC50 [8] [µM],Stability [9] [%],Stability [10] [%]
Nc1ncnc2c1ncn2[C@@H]1C=C[C@H](CO)C1,> 200,0.98,> 100,80,,,,,,
COC(=O)[C@H](C)NP(=O)(OC[C@H]1CC[C@@H](n2cnc3c(N)ncnc32)C1)Oc1ccccc1 (some centres not stated),> 2,0.6,> 12.5,1.8,,,,,,
COC(=O)[C@H](NP(=O)(OC[C@H]1C=C[C@@H](n2cnc3c(N)ncnc32)C1)Oc1ccccc1)C(C)C (some centres not stated),> 200,0.6,> 16,2.3,230,10,7.5,14.2,,
COC(=O)[C@@H](CC(C)C)NP(=O)(OC[C@H]1C=C[C@@H](n2cnc3c(N)ncnc32)C1)Oc1ccccc1 (some centres not stated),> 2,0.13,< 16,< 1,88.5,3.5,1.6,0.93,,
COC(=O)[C@H](Cc1ccccc1)NP(=O)(OC[C@H]1C=C[C@@H](n2cnc3c(N)ncnc32)C1)Oc1ccccc1 (some centres not stated),9,0.0045,16,0.1,,,,,,
COC(=O)[C@@H](C)NP(=O)(OC[C@H]1C=C[C@@H](n2cnc3c(N)ncnc32)C1)Oc1ccccc1 (some centres not stated),> 200,0.0265,> 100,2.05,,,,,94,41
COC(=O)C[C@@H](NP(=O)(OC[C@H]1C=C[C@@H](n2cnc3c(N)ncnc32)C1)Oc1ccccc1)C(=O)OC (some centres not stated),> 2,0.02,> 10,2.1,≥ 250,15,5,3.71,,
COC(=O)[C@H]1CCCN1P(=O)(OC[C@H]1C=C[C@@H](n2cnc3c(N)ncnc32)C1)Oc1ccccc1 (some centres not stated),> 2,> 2,227,117,≥ 250,105,110,105,,
Nc1ncnc2c1ncn2[C@H]1C=C[C@@H](CO)C1,> 200,52,> 500,15,,,,,,
COC(=O)[C@H](C)NP(=O)(OC[C@H]1C=C[C@@H](n2cnc3c(N)ncnc32)C1)Oc1ccc(Cl)cc1 (some centres not stated),> 2,0.003,2,0.009,3.11,0.047,0.015,0.018,,
COC(=O)[C@@H](Cc1ccccc1)NP(=O)(OC[C@H]1C=C[C@@H](n2cnc3c(N)ncnc32)C1)Oc1ccccc1 (some centres not stated),200,0.7,> 40,2.8,108,8.67,9,5.93,,
COC(=O)[C@H](C)NP(=O)(OC[C@H]1C=C[C@@H](n2cnc3c(N)ncnc32)C1)Oc1ccc(Cl)c(Cl)c1 (some centres not stated),> 2,0.005,> 4,0.077,13,0.11,0.09,0.076,,
CCOC(=O)[C@H](C)NP(=O)(OC[C@H]1C=C[C@@H](n2cnc3c(N)ncnc32)C1)Oc1ccccc1 (some centres not stated),22,0.02,> 25,0.017,,,,,39,15
COC(=O)[C@H](C)NP(=O)(OC[C@H]1C=C[C@@H](N2C=NC3C(N)=NC=NC32)C1)Oc1ccc(C(F)(F)F)cc1 (some centres not stated),0.72,< 0.0032,5.87,0.035,6.4,0.06,0.06,0.046,,
Nc1ncnc2c1ncn2[C@@H]1CC[C@H](CO)C1,> 200,61,> 10,> 10,,,,,,
COC(=O)[C@@H]1CCCN1P(=O)(OC[C@H]1C=C[C@@H](n2cnc3c(N)ncnc32)C1)Oc1ccccc1 (some centres not stated),> 2,0.51,> 10,5.28,92.1,7.5,3.5,21,,
COC(=O)[C@H](C)NP(=O)(OC[C@H]1C=C[C@@H](n2cnc3c(N)ncnc32)C1)Oc1ccc([N+](=O)[O-])cc1 (some centres not stated),> 2,0.007,10,0.12,17.4,0.1,0.1,0.17,,
COC(=O)[C@@H](Cc1c[nH]c2ccccc12)NP(=O)(OC[C@H]1C=C[C@@H](n2cnc3c(N)ncnc32)C1)Oc1ccccc1 (some centres not stated),> 2,0.2,> 40,13.3,93.4,25,20,21.9,,
COC(=O)[C@H](C)NP(=O)(OC[C@@H]1C=C[C@H](n2cnc3c(N)ncnc32)C1)Oc1ccccc1 (some centres not stated),5.4,4,3.7,0.3,,,,,,
COC(=O)[C@@H](CCSC)NP(=O)(OC[C@H]1C=C[C@@H](n2cnc3c(N)ncnc32)C1)Oc1ccccc1 (some centres not stated),> 2,0.22,> 25,2.5,211,7.87,7.67,3.48,,
COC(=O)[C@H](C)NP(=O)(OC[C@H]1C=C[C@@H](n2cnc3c(N)ncnc32)C1)Oc1cccc(C(F)(F)F)c1 (some centres not stated),,,,,,,,,92,45
Nc1ncnc2c1ncn2[C@H]1CC[C@@H](CO)C1,> 200,33,> 125,50,,,,,,
COC(=O)[C@H](Cc1ccc(OC(C)(C)C)cc1)NP(=O)(OC[C@H]1C=C[C@@H](n2cnc3c(N)ncnc32)C1)Oc1ccccc1 (some centres not stated),> 2,0.026,19.8,0.11,79.7,5.5,3,0.13,,
C[C@H](NP(=O)(OC[C@H]1C=C[C@@H](n2cnc3c(N)ncnc32)C1)Oc1ccccc1)C(=O)OCc1ccccc1 (some centres not stated),5,0.0075,255,0.009,,,,,0,0
